Experimental data gathered from unrelated publications.
Protocols differ between the studies behind these lines. In brackets after ≈: the same amount, converted by molar mass.

Structure (SMILES)	method	matrix	time	pH	temperature	endpoint	value
CC[C@H](C)[C@H](NC(=O)[C@H](Cc1ccccc1)NC(=O)[C@H](Cc1ccc(O)cc1)NC(=O)[C@@H]1CCCN1C(=O)[C@H](N)CCCCN)C(=O)N1CCC[C@H]1C(=O)N[C@@H](CC(C)C)C(=O)NCC(=O)N[C@H](CCCCN)C(=O)NCC(=O)N[C@@H](CCC(=O)O)C(=O)N[C@H](C(=O)N[C@@H](CC(N)=O)C(=O)N[C@@H](CC(C)C)[C@@H](O)CC(=O)N[C@H](C(=O)N[C@@H](C)C(=O)N[C@@H](CCC(=O)O)C(=O)N1CCC[C@@H]1C(=O)N[C@@H](CCCCNC(=O)CCC(=O)O[C@H]1CC[C@@]2(C)C(=CC[C@H]3[C@@H]4CC[C@H]([C@H](C)CCCC(C)C)[C@@]4(C)CC[C@@H]32)C1)C(N)=O)C(C)C)C(C)C		aqueous buffer		pH 6.5		thermodynamic solubility	951 µg/mL
CCCn1nc(C(=O)N2CCCCC2)c2c1CCC(N(C)Cc1ccc(F)cc1)C2 (centres unmarked)		PBS	16 h	pH 7.4		thermodynamic solubility	2400 µM
CC(=O)N[C@@H](CCCNC(=N)N)C(=O)N[C@H]1CSSC[C@@H](C(=O)N[C@H](C(N)=O)[C@@H](C)O)NC(=O)[C@H](CCCNC(=N)N)NC(=O)[C@H](Cc2c[nH]cn2)NC(=O)[C@H](C)NC(=O)CNC(=O)[C@H](Cc2c[nH]c3ccccc23)NC(=O)[C@H](CC(=O)O)NC(=O)[C@H](CCC(N)=O)NC(=O)[C@H](Cc2cn(C)c3ccccc23)NC(=O)[C@H](C(C)C)NC1=O	absorbance	water				thermodynamic solubility	> 1000 µM
CC(=O)Nc1cc(Nc2cc(NC3CC3)n3ncc(C#N)c3n2)ccc1N(C)[C@H]1CCOC1	shake flask	PBS	24 h	pH 7.4	22 °C	kinetic solubility	21 µg/mL (≈ 47 µM)
CC[C@H](C)[C@H](NC(=O)[C@@H](CCCCN)NC(=O)[C@H](Cc1ccc(O)cc1)NC(=O)[C@@H]1CCCN1C(=O)[C@@H](N)Cc1ccc(O)cc1)C(=O)N1CCC[C@H]1C(=O)N[C@@H](CC(C)C)C(=O)NCC(=O)N[C@H](CCCCN)C(=O)NCC(=O)N[C@@H](CCC(=O)O)C(=O)N[C@H](C(=O)N[C@@H](CC(N)=O)C(=O)N[C@@H](CC(C)C)[C@@H](O)CC(=O)N[C@H](C(=O)N[C@@H](C)C(=O)N[C@@H](CCC(=O)O)C(=O)N1CCC[C@@H]1C(=O)N[C@@H](CCCCNC(=O)CCC(=O)O[C@H]1CC[C@@]2(C)C(=CC[C@H]3[C@@H]4CC[C@H]([C@H](C)CCCC(C)C)[C@@]4(C)CC[C@@H]32)C1)C(N)=O)C(C)C)C(C)C		aqueous buffer		pH 6.5		thermodynamic solubility	> 2440 µg/mL
CC(=O)N[C@@H](CCCNC(=N)N)C(=O)N[C@H]1CSSC[C@@H](C(=O)N[C@H](C(N)=O)[C@@H](C)O)NC(=O)[C@H](CCCNC(=N)N)NC(=O)[C@H](Cc2c[nH]cn2)NC(=O)[C@H](C)NC(=O)CNC(=O)[C@H](Cc2c[nH]c3ccccc23)NC(=O)[C@H](CC(=O)O)NC(=O)[C@H](CCC(N)=O)NC(=O)[C@H](Cc2c[nH]c3ccccc23)NC(=O)[C@H](C(C)C)NC1=O	absorbance	water				thermodynamic solubility	> 1000 µM
Brc1cccc2c(NCc3ccccc3)nc(NCc3ccccc3)nc12		aqueous buffer		pH 5		solubility	0.42 µg/mL (≈ 1 µM)
CC(=O)Oc1ccccc1C(=O)O		aqueous buffer	72 h	pH 6.8	37 °C	thermodynamic solubility	158000 µg/mL
COc1cccc2c(NCc3ccccc3)nc(-n3c(=O)oc4ccccc43)nc12		aqueous buffer		pH 6.2		solubility	< 0.01 µg/mL
CC[C@H](C)[C@H](NC(=O)[C@H](Cc1ccccc1)NC(=O)[C@@H](CCCCN)NC(=O)[C@@H]1CCCN1C(=O)[C@@H](N)Cc1ccc(O)cc1)C(=O)N1CCC[C@H]1C(=O)N[C@@H](CC(C)C)C(=O)NCC(=O)N[C@H](CCCCN)C(=O)NCC(=O)N[C@@H](CCC(=O)O)C(=O)N[C@H](C(=O)N[C@@H](CC(N)=O)C(=O)N[C@@H](CC(C)C)[C@@H](O)CC(=O)N[C@H](C(=O)N[C@@H](C)C(=O)N[C@@H](CCC(=O)O)C(=O)N1CCC[C@@H]1C(=O)N[C@@H](CCCCNC(=O)CCC(=O)O[C@H]1CC[C@@]2(C)C(=CC[C@H]3[C@@H]4CC[C@H]([C@H](C)CCCC(C)C)[C@@]4(C)CC[C@@H]32)C1)C(N)=O)C(C)C)C(C)C		aqueous buffer		pH 6.5		thermodynamic solubility	> 3000 µg/mL
Brc1cccc(Nc2nc(NCc3ccccc3)c3ccccc3n2)c1		aqueous buffer		pH 7.4		solubility	< 0.01 µg/mL
CC[C@H](C)[C@H](NC(=O)[C@H](Cc1ccccc1)NC(=O)[C@H](Cc1ccc(O)cc1)NC(=O)[C@@H](CCCCN)NC(=O)[C@@H](N)Cc1ccc(O)cc1)C(=O)N1CCC[C@H]1C(=O)N[C@@H](CC(C)C)C(=O)NCC(=O)N[C@H](CCCCN)C(=O)NCC(=O)N[C@@H](CCC(=O)O)C(=O)N[C@H](C(=O)N[C@@H](CC(N)=O)C(=O)N[C@@H](CC(C)C)[C@@H](O)CC(=O)N[C@H](C(=O)N[C@@H](C)C(=O)N[C@@H](CCC(=O)O)C(=O)N1CCC[C@@H]1C(=O)N[C@@H](CCCCNC(=O)CCC(=O)O[C@H]1CC[C@@]2(C)C(=CC[C@H]3[C@@H]4CC[C@H]([C@H](C)CCCC(C)C)[C@@]4(C)CC[C@@H]32)C1)C(N)=O)C(C)C)C(C)C		aqueous buffer		pH 6.5		thermodynamic solubility	< 1 µg/mL
Brc1ccccc1CNc1nc(NCc2ccccc2)c2ccccc2n1		aqueous buffer		pH 6.2		solubility	0.24 µg/mL (≈ 0.572 µM)
COc1ccc(C2CC(=O)c3c(O)cc(O)cc3O2)cc1O (centres unmarked)	shake flask	aqueous buffer	24 h	pH 5	25 °C	thermodynamic solubility	9.33 µg/mL
